In ChEMBL document CHEMBL1121913, “Inactivation of liver alcohol dehydrogenases and inhibition of ethanol metabolism by ambivalent active-site-directed reagents” (J Med Chem, 1981):

Assays:
[1] = The compound was tested for the ability to inactivate rat liver alcohol dehydrogenase in the absence of NAD+K
Outline: (§1)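 Rat liver enzyme purified 15-fold ((NH₄)₂SO₄ 35–75%, DEAE-cellulose). Inactivation with 0.2 mM reagent, 0.1 M pyrophosphate buffer pH 8, 25 °C, enzyme near 0.2 mg/mL; NAD⁺ preincubated 1 min with enzyme before reagent addition. Apparent second-order constants computed on assumption of first-order dependence on reagent.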

[2] = The compound was tested for the ability to inactivate mouse liver alcohol dehydrogenase in the absence of NAD+K
Outline: (§2)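 Mouse liver ADH, fourfold purified ((NH₄)₂SO₄ 45–65% cut, DEAE-cellulose), incubated at about 0.2 mg/mL with 0.2 mM reagent in 0.1 M Na₂P₂O₇ pH 8, 25 °C; coenzyme, when present, added 1 min before inactivator. Apparent second-order rate constant derived assuming reaction first order in reagent.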

[3] = The compound was tested for the ability to inactivate rat liver alcohol dehydrogenase in the presence of 1 mM NAD+K; outline: as §1
[4] = molecular target: T1, Alcohol dehydrogenase (Equus caballus) (UniProt P00327+P00328); test: The compound was tested for the ability to inactivate horse liver alcohol dehydrogenase in the presence of 1 mM NAD+k
[5] = molecular target: T2, Alcohol dehydrogenase (Homo sapiens) (UniProt P07327+P08319+P00325+P00326+P40394+P11766+P28332); test: The compound was tested for the ability to inactivate human liver alcohol dehydrogenase in the presence of 1 mM NAD+k
Outline: (§3)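 Human liver ADH, purified on carboxymethyl- and DEAE-cellulose plus (NH₄)₂SO₄ (60%) with 5% ethanol throughout, ethanol dialysed out. Inactivation at 25 °C in 0.1 M Na₂P₂O₇, pH 8, enzyme about 0.2 mg/mL, 0.2 mM reagent; NAD⁺ added 1 min before reagent where used. Apparent second-order constant calculated assuming first order in reagent.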

[6] = molecular target: T1, Alcohol dehydrogenase (Equus caballus); test: The compound was tested for the ability to inactivate horse liver alcohol dehydrogenase in the absence of NAD+k
[7] = molecular target: T2, Alcohol dehydrogenase (Homo sapiens); test: (§4) The compound was tested for the ability to inactivate human liver alcohol dehydrogenase in the absence of NAD+K; outline: as §3
[8] = system: Mus musculus; test: Percent inhibition of rate of ethanol metabolism in mice at dose 0.13 mmol/kg; assay type: functional
Outline: (§5)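 Fed male Swiss-Webster mice (20–25 g), four or five per group; compound suspended in sterile 0.9% saline, single i.p. dose 22–24 h before i.p. ethanol 3 g/kg (40% w/v in saline). Tail-vein blood ethanol by GC (1-propanol internal standard); elimination rate = β slope × dose/extrapolated zero-time level. Liver ADH afterwards: homogenate activity with ethanol/NAD⁺ minus 10 mM pyrazole control, per mg protein.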

[9] = (§6) Percent inhibition of Alcohol dehydrogenase activity in rat liver at dose 0.13 mmol/kg; assay type: tissue-based
Outline: as §5, with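 “Male Sprague-Dawley rats (160–200” for “Fed male Swiss-Webster mice (20–25”, “two” for “four or five”, “experiment;” for “group;”, “2” for “3”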

[10] = The compound was tested for the ability to inactivate mouse liver alcohol dehydrogenase in the presence of 1 mM NAD+K; Slow inactivation
[11] = Toxic effect in rats; assay type: toxicity, organism-based; conditions: rat, in vivo
Outline: (§7)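 Male Sprague-Dawley rats (160–200 g), two per dose; single i.p. dose of compound suspended in sterile 0.9% saline. Acute lethality scored over 24 h after dosing.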

[12] = system: Rattus norvegicus; test: (§8) Percent inhibition of rate of ethanol metabolism in rats at dose 0.13 mmol/kg; assay type: functional
Outline: as §5, with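 “Male Sprague-Dawley rats (160–200” for “Fed male Swiss-Webster mice (20–25”, “two” for “four or five”, “experiment;” for “group;”, “2” for “3”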

[13] = Percent inhibition of Alcohol dehydrogenase activity in mice liver at dose 0.13 mmol/kg; assay type: tissue-based; outline: as §5
[14] = system: Mus musculus; test: Percent inhibition of recovery of rotarod performance in mice at dose 0.13 mmol/kg; assay type: functional
Outline: (§9)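 Mice trained to hang on a 2-cm rod rotating at 7 rpm, two 15-min periods. Reagent given ip 22 h before ethanol 3 g/kg; five mice per dose, five vehicle controls. Impairment = 100(15 − minutes on rod)/15, probit-transformed; t1/2 for regaining 50% performance by regression. Inhibition = [t1/2(treated) − t1/2(control)]/t1/2(treated).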

[15] = Toxic effect in mice; assay type: toxicity, organism-based; conditions: mouse, in vivo
Outline: (§10)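 Male Swiss-Webster mice (20–25 g); single i.p. dose of compound suspended in sterile 0.9% saline. Acute lethality scored over 24 h; LD₅₀ with limits at p ≤ 0.05 from three doses on 15 mice.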

[16] = molecular target: T2, Alcohol dehydrogenase (Homo sapiens); test: as §4; remark: listed apart in the source
Outline: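 Human liver ADH purified by CM- and DEAE-cellulose chromatography and (NH₄)₂SO₄ precipitation, with 5% ethanol removed by dialysis. Enzyme about 0.2 mg/mL with 0.2 mM reagent in 0.1 M Na₂P₂O₇, pH 8, 25 °C, no coenzyme. Apparent second-order rate constant assumes first order in reagent.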

[17] = as §6; assay type: tissue-based; remark: listed apart in the source
Outline: (§11)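 Fed male Sprague-Dawley rats (160–200 g) received a single ip saline-suspended reagent dose, then ethanol 2 g/kg ip (40% w/v in saline) 22–24 h afterwards. Liver excised when blood ethanol neared zero, homogenized on ice, centrifuged. Activity = initial rate with ethanol and NAD⁺ minus rate in control assay containing 10 mM pyrazole, expressed per mg protein. Two rats per experiment.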

[18] = molecular target: T1, Alcohol dehydrogenase (Equus caballus); test: The compound was tested for the ability to inactivate horse liver alcohol dehydrogenase in the presence of 0.2 mM NAD+K
[19] = The compound was tested for the ability to inactivate rat liver alcohol dehydrogenase in the presence of NAD+K; outline: as §1
[20] = molecular target: T1, Alcohol dehydrogenase (Equus caballus); test: The compound was tested for the ability to inactivate horse liver alcohol dehydrogenase in the presence of 0.2 mM NAD+(K
[21] = The compound was tested for the ability to inactivate mouse liver alcohol dehydrogenase in the presence of 1 mM NAD+K; outline: as §2
[22] = system: Rattus norvegicus; test: as §8; assay type: functional; remark: listed apart in the source
Outline: (§12)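 Rats (male Sprague-Dawley, fed) pretreated ip with reagent suspended in saline 22–24 h before ethanol 2 g/kg ip. Serial 5 µL tail-vein samples, Ba(OH)₂/ZnSO₄ deproteinization with 1-propanol internal standard, GC-FID. Metabolic rate = blood-ethanol decline slope × ratio of dose to extrapolated zero-time blood level. Two rats per experiment.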

[23] = system: Alcohol dehydrogenase (Equus caballus); test: The compound was tested for the ability to inactivate horse liver alcohol dehydrogenase in the presence of 0.2 mM NAD+K
[24] = system: Alcohol dehydrogenase (Homo sapiens); test: The compound was tested for the ability to inactivate human liver alcohol dehydrogenase in the presence of 0.2 mM NADH(K
[25] = molecular target: T2, Alcohol dehydrogenase (Homo sapiens); test: The compound was tested for the ability to inactivate human liver alcohol dehydrogenase in the absence of NAD+(K; outline: as §3
[26] = molecular target: T2, Alcohol dehydrogenase (Homo sapiens); test: The compound was tested for the ability to inactivate human liver alcohol dehydrogenase in the presence of 1 mM NAD+(K; outline: as §3
[27] = system: Mus musculus; test: In vivo inhibition of ADH activity in mice liver at a dose of 0.48 mmol/kg; assay type: functional
Outline: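 Male Swiss-Webster mice (20–25 g), fed, given one ip dose of reagent suspended in sterile 0.9% saline, then ethanol 3 g/kg ip (40% w/v in saline) 22–24 h later. Liver removed once blood ethanol approached zero, chilled, homogenized, clarified by centrifugation. ADH activity taken as initial-velocity difference, ethanol/NAD⁺ assay minus same assay with 10 mM pyrazole, per mg protein. Four or five mice per group.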

[28] = system: Rattus norvegicus; test: In vivo inhibition of ADH activity in rat liver at a dose of 0.48 mM/kg; assay type: functional; outline: as §11
[29] = system: Mus musculus; test: In vivo inhibition of rate of ethanol metabolism in mice at dose 0.48 mmol/kg; assay type: functional
Outline: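 Mice (male Swiss-Webster, fed) dosed ip with reagent in saline 22–24 h before ethanol 3 g/kg ip. Tail-vein blood (5 µL) deproteinized with Ba(OH)₂/ZnSO₄, 1-propanol internal standard, analyzed by GC with flame-ionization detection. Elimination slope fitted excluding absorption (1–2 h), multiplied by r (dose / theoretical zero-time blood level) to give metabolic rate. Four or five mice per group.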

[30] = molecular target: T1, Alcohol dehydrogenase (Equus caballus); test: The compound was tested for the ability to inactivate horse liver alcohol dehydrogenase in the presence of 1 mM NAD+; second order rate constant M-1 min-1
[31] = system: Rattus norvegicus; test: In vivo inhibition of rate of ethanol metabolism in rats at dose 0.48 mmol/kg; assay type: functional; outline: as §12
[32] = system: Mus musculus; test: In vivo inhibition of recovery of rotarod performance in mice at a dose of 0.48 mM/kg; assay type: functional; outline: as §9
[33] = Toxic effect in mice was determined in vivo; assay type: toxicity, organism-based; conditions: mouse; outline: as §10
[34] = Toxic effect in rats was determined in vivo; assay type: toxicity, organism-based; conditions: rat; outline: as §7

| Compound | Rate constant [1] [M⁻¹ s⁻¹] | Rate constant [2] [M⁻¹ s⁻¹] | Rate constant [3] [M⁻¹ s⁻¹] | Rate constant [4] [M⁻¹ s⁻¹] | Rate constant [5] [M⁻¹ s⁻¹] | Rate constant [6] [M⁻¹ s⁻¹] | Rate constant [7] [M⁻¹ s⁻¹] | other results |
| --- | --- | --- | --- | --- | --- | --- | --- | --- |
| NC(=O)CBr | 0.0883 | 0.147 |  | 0.000167 | 0.0483 | 0.0267 |  | inhibition in vivo at 130 µmol/kg [8]: 18%; inhibition [9]: 0%; Rate constant [10]: Slow inactivation; LD50 [11]: 270 µmol/kg; inhibition in vivo at 130 µmol/kg [12]: 11%; inhibition [13]: 27%; inhibition in vivo at 130 µmol/kg [14]: 28%; LD50 [15]: 270 µmol/kg; Rate constant [16]: 0.0483 M⁻¹ s⁻¹ |
| O=C(O)CCCc1ccc(NC(=O)CBr)cc1 |  | 0.633 | 0.533 | 2 |  | 1.67 |  | inhibition [17]: 27%; Rate constant [18]: 0.25 M⁻¹ s⁻¹; Rate constant [19]: 0.533 M⁻¹ s⁻¹; Rate constant [20]: 0.25 M⁻¹ s⁻¹; Rate constant [21]: 0.233 M⁻¹ s⁻¹; inhibition in vivo at 130 µmol/kg [22]: 24%; Rate constant [23]: 0.25 M⁻¹ s⁻¹; Rate constant [24]: 0.085 M⁻¹ s⁻¹; Rate constant [25]: 0.183 M⁻¹ s⁻¹; Rate constant [26]: 2.33 M⁻¹ s⁻¹ |
| CC(=O)Nc1ccc(CCCC(N)=O)cc1 |  |  |  |  |  |  |  | inhibition in vivo at 480 µmol/kg [27]: 43%; Inhibition [28]: 8%; inhibition in vivo at 480 µmol/kg [29]: 60%; Activity [30]: 1500; inhibition in vivo at 480 µmol/kg [31]: 0%; Inhibition [32]: 60%; LD50 [33]: > 480 µmol/kg; LD50 [34]: > 480 µmol/kg |
| O=C(O)CCCCCCCCCCNC(=O)CBr | 0.152 | 0.147 | 0.0667 | 0.05 | 23.3 | 0.717 | 3.83 |  |

The next lines start with results.

| Rate constant [1] [M⁻¹ s⁻¹] | Rate constant [2] [M⁻¹ s⁻¹] | Rate constant [3] [M⁻¹ s⁻¹] | Rate constant [4] [M⁻¹ s⁻¹] | Rate constant [5] [M⁻¹ s⁻¹] | Rate constant [6] [M⁻¹ s⁻¹] | Rate constant [7] [M⁻¹ s⁻¹] | Compound | other results |
| --- | --- | --- | --- | --- | --- | --- | --- | --- |
| 0.2 | 0.0817 | 0.0667 | 0.12 | 0.833 | 0.105 | 0.112 | O=C(O)CCCCCCCNC(=O)CBr |  |
| 0.183 | 0.127 | 0.0133 | 0.00833 | 0.138 | 0.0983 | 0.112 | O=C(O)CCCCCCNC(=O)CBr |  |
| 0.2 | 0.0817 | 0.2 | 0.0817 | 4 | 0.167 | 0.383 | O=C(O)CCCCCCCCNC(=O)CBr |  |
